Beta2AR agonist = human beta-2 adrenergic receptor agonism by FAP. P07550. Am2.2-beta2AR cells, FAP receptor internalization, flow cytometry. response, % (test concentration not listed). hit rate 0.43% among 340,000. AID 504454;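 active = response above a set limit, near 3 SD of response in nonfluorescent compounds, cut at about 42% in these data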
PfG6PD inh = PfG6PD (Plasmodium falciparum) enzyme inhibition; inhibition, % at 20 µM; hit rate 0.78% among 350,000; PfGluPho enzyme, NADPH resazurin-diaphorase fluorescence;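 active = inhibition reaching at least a set limit at 20 µM in the primary screen, cut at about 59% in these data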;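 also: 0% = DMSO wells with substrate and 100% = DMSO wells lacking glucose-6-phosphate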
MC4R ag barr = human MC4R agonism via beta-arrestin; U2OS MC4R beta-arrestin complementation, luminescence; percent of melanotan II response, DMSO zero; activation, % at 8.9 µM; hit rate 0.98% among 360,000;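 active = activation above a per-plate cutoff, the mean activation of sample wells on that plate plus 3 SD, cut at about 8% in these data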
MC4R antag cAMP = blocks human MC4R cAMP signaling. P32245. MC4R-expressing cells, MTII-stimulated cAMP, LANCE TR-FRET. inhibition, % at 6.5 µM. hit rate 0.48% among 360,000. AID 540295;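 active = inhibition above its plate's cutoff, the mean of tested wells on that plate plus 3 SD, cut at about 29% in these data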;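 also: 0% = Melanotan II alone and 100% = Melanotan II plus saturating MCL0020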
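Material – human MC4R-expressing U2OS cells · Repeats – no replicates · Detection – TR-FRET with Eu-cAMP and labeled anti-cAMP, 671 nm · Times – compound 30 min, challenge 1 h, detection 1 h · Compound – single nominal compound dose of 6.5 µM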
ABHD5 PLIN5 PPI = blocks binding of human ABHD5 to perilipin-5; Q00G26+Q8WTS1; Split G. princeps luciferase complementation, luminescence, 4 h; inhibition, % at 4 µM; hit rate 0.78% among 360,000;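 active = inhibition above the mean inhibition across every tested compound plus 3 SD, cut at about 22% in these data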;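 also: 0% = DMSO only wells and the 100% control is not disclosed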
Target sequence (Q00G26 whole entry, looked up): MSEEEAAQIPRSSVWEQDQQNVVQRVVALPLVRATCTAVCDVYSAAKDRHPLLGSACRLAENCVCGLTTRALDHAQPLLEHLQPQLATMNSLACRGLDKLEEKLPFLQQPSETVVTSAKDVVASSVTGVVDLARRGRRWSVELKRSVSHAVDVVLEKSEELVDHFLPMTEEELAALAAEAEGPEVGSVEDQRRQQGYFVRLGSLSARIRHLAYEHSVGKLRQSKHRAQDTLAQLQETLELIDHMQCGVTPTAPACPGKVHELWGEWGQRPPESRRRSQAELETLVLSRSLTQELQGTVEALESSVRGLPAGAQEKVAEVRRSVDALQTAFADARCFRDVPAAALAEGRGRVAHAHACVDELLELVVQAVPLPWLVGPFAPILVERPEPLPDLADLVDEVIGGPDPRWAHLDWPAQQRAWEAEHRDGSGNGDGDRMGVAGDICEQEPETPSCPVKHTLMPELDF
Target sequence (Q8WTS1 whole entry, looked up): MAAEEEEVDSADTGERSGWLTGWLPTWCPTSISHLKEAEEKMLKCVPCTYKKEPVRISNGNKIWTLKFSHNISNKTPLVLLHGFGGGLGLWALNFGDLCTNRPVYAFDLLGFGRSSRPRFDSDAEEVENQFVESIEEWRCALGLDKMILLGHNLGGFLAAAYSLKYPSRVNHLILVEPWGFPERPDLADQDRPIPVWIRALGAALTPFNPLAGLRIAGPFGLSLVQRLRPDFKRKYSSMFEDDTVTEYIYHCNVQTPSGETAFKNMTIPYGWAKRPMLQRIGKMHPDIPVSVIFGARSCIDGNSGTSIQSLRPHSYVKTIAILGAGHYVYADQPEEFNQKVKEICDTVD
ABHD5 PLIN5 conf = confirmation of human ABHD5-PLIN5 interaction inhibitors; shares compounds with ABHD5 PLIN5 PPI; biochemical ABHD5-PLIN5 interaction, luminescence; inhibition, % at 4 µM; hit rate 67% among 2,200; in the data active = inhibition above about 23%;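 also: 0% = DMSO vehicle wells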
HNF4 split-luc = active in HNF4 split-luciferase counter-screen for ABHD5-PLIN5 inhibitors | HNF4 dimerization, luminescence, biochemical | hit rate 77% among 2,200 | inhibition, % at 4 µM | shares compounds with ABHD5 PLIN5 PPI | AID 651674;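 active = mean inhibition across replicate wells exceeding the computed hit threshold, cut at about 13% in these data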;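 also: light from luciferase halves that rejoin when HNF4 fusion proteins dimerize; 0% = DMSO only wells and the 100% control is not given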
Numbers without * were called inactive. Rows were chosen to be rich in hits. Some 3% of all compounds tested hit in one or more screens of this group.

How did COc1ccc(NC(=O)C(c2ccnc3ccccc23)n2c(=O)c(-c3ccco3)nc3ccccc32)cc1 (configuration not stated) do in these assays?
ABHD5 PLIN5 PPI: 36*; ABHD5 PLIN5 conf: 25*; HNF4 split-luc: 6

What do the screens show for `COc1ccc(Cl)cc1NC(=O)CN(C)C(=O)Cc1n[nH]c(=O)c2ccccc12`?
Beta2AR agonist: -6; PfG6PD inh: 13; MC4R ag barr: -1; MC4R antag cAMP: -4; ABHD5 PLIN5 PPI: 2

What do the screens show for `CC(Oc1ccc(Br)cc1)C(=O)N1CCC(C(N)=O)CC1` (configuration not stated)?
Beta2AR agonist: 1; PfG6PD inh: -4; MC4R ag barr: 1; MC4R antag cAMP: -3; ABHD5 PLIN5 PPI: 45*; ABHD5 PLIN5 conf: 10; HNF4 split-luc: 7

Results for CCOC(=O)C1(C)CCCCCN1C(=O)c1ccc(OC)cc1 (configuration not stated) ?
MC4R ag barr: 0; MC4R antag cAMP: 6; ABHD5 PLIN5 PPI: 5

How did Cc1cc(NC(=O)C2CCN(C(=O)c3ccco3)CC2)ccc1Br do in these assays?
Beta2AR agonist: 3; PfG6PD inh: 7; MC4R ag barr: -2; MC4R antag cAMP: 4; ABHD5 PLIN5 PPI: 6

Results for O=C(/C=C/c1cccs1)c1cc(Br)ccc1OC(=O)N1CCOCC1 ?
Beta2AR agonist: -9; PfG6PD inh: 3; MC4R ag barr: 2; MC4R antag cAMP: 0; ABHD5 PLIN5 PPI: 25*; ABHD5 PLIN5 conf: 57*; HNF4 split-luc: 40*

How did COc1ccc(NC(=O)C(c2ccccc2)n2c(=O)c(-c3ccco3)nc3ccccc32)cc1 (configuration not stated) do in these assays?
ABHD5 PLIN5 PPI: 23*; ABHD5 PLIN5 conf: 33*; HNF4 split-luc: 11

What do the screens show for `CCN1CCN(C(=O)CN(C)S(=O)(=O)c2ccc(Cl)cc2)CC1`?
Beta2AR agonist: -4; PfG6PD inh: -8; MC4R ag barr: -1; MC4R antag cAMP: -3; ABHD5 PLIN5 PPI: -2

Results for CCS(=O)(=O)c1ncc(Cl)c(C(=O)Nc2ccc(C)cc2)n1 ?
Beta2AR agonist: 0; PfG6PD inh: 26; MC4R ag barr: 0; MC4R antag cAMP: 0; ABHD5 PLIN5 PPI: 48*; ABHD5 PLIN5 conf: 72*; HNF4 split-luc: 78*

How did Cc1cn([C@H]2C[C@H](O)[C@@H](CCC(=O)NCc3cccc4ccccc34)O2)c(=O)[nH]c1=O do in these assays?
ABHD5 PLIN5 PPI: 6

What do the screens show for `CCNC(=O)NC(=O)CN(C)c1ccccc1`?
Beta2AR agonist: 6; PfG6PD inh: -26; MC4R ag barr: 0; MC4R antag cAMP: -5; ABHD5 PLIN5 PPI: 1

Results for CCC(=O)Nc1cccc(C(=O)/C=C/c2cc(Br)ccc2OC)c1 ?
Beta2AR agonist: 42; PfG6PD inh: 18; MC4R ag barr: -1; MC4R antag cAMP: 4; ABHD5 PLIN5 PPI: 51*; ABHD5 PLIN5 conf: 92*; HNF4 split-luc: 79*

How did CCCCC(=O)NC(c1cccc([N+](=O)[O-])c1)c1ccc2cccnc2c1O (configuration not stated) do in these assays?
Beta2AR agonist: 6; PfG6PD inh: -17; MC4R ag barr: 0; MC4R antag cAMP: 2; ABHD5 PLIN5 PPI: 33*; ABHD5 PLIN5 conf: 29*; HNF4 split-luc: -2

How did Cc1ccc(NC(=O)c2ccc(N3CCCC3=O)cc2)cc1S(=O)(=O)N1CCCCC1 do in these assays?
Beta2AR agonist: 1; PfG6PD inh: -3; MC4R ag barr: -1; MC4R antag cAMP: 5; ABHD5 PLIN5 PPI: 2

Results for CCOC(=O)N1CCN(S(=O)(=O)N2CCCC(C(=O)NCCc3ccc(C)cc3)C2)CC1 (configuration not stated) ?
Beta2AR agonist: 1; PfG6PD inh: 3; MC4R ag barr: -2; MC4R antag cAMP: -5; ABHD5 PLIN5 PPI: -1

Results for O=C(c1ccncc1)N1CCN(S(=O)(=O)c2ccc3ccccc3c2)CC1 ?
Beta2AR agonist: -8; PfG6PD inh: 0; MC4R ag barr: -2; MC4R antag cAMP: 3; ABHD5 PLIN5 PPI: -2

Results for CCCCCn1nc(C(=O)N(CCOC)c2c(N)n(CCCC)c(=O)[nH]c2=O)c2ccccc2c1=O ?
Beta2AR agonist: -6; PfG6PD inh: -3; MC4R ag barr: -1; MC4R antag cAMP: 11; ABHD5 PLIN5 PPI: -7

How did O=C1/C(=C/c2ccccn2)COc2ccccc21 do in these assays?
Beta2AR agonist: 24; PfG6PD inh: -10; MC4R ag barr: 1; MC4R antag cAMP: 22; ABHD5 PLIN5 PPI: 8

What do the screens show for `O=C(NC1CCCCC1)C(c1ccccc1)n1c(=O)c(-c2ccco2)nc2ccccc21` (configuration not stated)?
ABHD5 PLIN5 PPI: 86*; ABHD5 PLIN5 conf: 97*; HNF4 split-luc: 54*

Results for CC1=CC(C)(C)Nc2ccc(OC(=O)CCN3C(=O)c4ccccc4C3=O)cc21 ?
Beta2AR agonist: -28; PfG6PD inh: 57; MC4R ag barr: -2; MC4R antag cAMP: 1; ABHD5 PLIN5 PPI: 75*; ABHD5 PLIN5 conf: 86*; HNF4 split-luc: 90*

Results for Cc1ccc(/C=C/C(=O)Nc2cccc3ncccc23)o1 ?
Beta2AR agonist: 0; PfG6PD inh: 53; MC4R ag barr: -1; MC4R antag cAMP: -5; ABHD5 PLIN5 PPI: 42*; ABHD5 PLIN5 conf: 30*; HNF4 split-luc: 33*

What do the screens show for `Cc1ccc(NC(=O)N2CCCC2C(=O)Nc2ccc3c(c2)OCCO3)cc1` (configuration not stated)?
Beta2AR agonist: -1; PfG6PD inh: -11; MC4R ag barr: 0; MC4R antag cAMP: -1; ABHD5 PLIN5 PPI: -1

How did CCn1cc(/C=C(\NC(=O)c2ccccc2OC)C(=O)NCCN2CCOCC2)c2ccccc21 do in these assays?
PfG6PD inh: 17; MC4R ag barr: 0; MC4R antag cAMP: 3; ABHD5 PLIN5 PPI: -2

What do the screens show for `COc1ccc(-c2cc(C(F)(F)F)nc(SCC(=O)N3CCOCC3)n2)cc1OC`?
Beta2AR agonist: -8; PfG6PD inh: 14; MC4R ag barr: -1; MC4R antag cAMP: 4; ABHD5 PLIN5 PPI: -6

What do the screens show for `COc1ccc2oc(=O)c(-c3nnc(NCc4ccco4)s3)cc2c1`?
Beta2AR agonist: 5; PfG6PD inh: 6; MC4R ag barr: 1; MC4R antag cAMP: -20; ABHD5 PLIN5 PPI: 60*; ABHD5 PLIN5 conf: 21; HNF4 split-luc: 43*

Results for CCSc1ccc2c(c1)N(CCCN1CCN(C)CC1)c1ccccc1S2 ?
Beta2AR agonist: 29; PfG6PD inh: 6; MC4R ag barr: 3; MC4R antag cAMP: 0; ABHD5 PLIN5 PPI: 24*; ABHD5 PLIN5 conf: 36*; HNF4 split-luc: 8

Results for COc1ccc(CCn2c(NCc3ccco3)nc3c2c(=O)[nH]c(=O)n3C)cc1 ?
Beta2AR agonist: 2; PfG6PD inh: 20; MC4R ag barr: 0; MC4R antag cAMP: 15; ABHD5 PLIN5 PPI: 0

Screening results from PubChem BioAssay.
